For one series, the species on record is Gallus gallus. Put plainly: Antiangiogenic activity in chicken embryo chorioallantoic membrane model assessed as inhibition of FGF-induced angiogenesis at 1 uM treated 1 hr after FGF challenge measured after 48 hrs relative to control. Type of series: functional, tissue-based. The method in brief:
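Live chick chorioallantoic membrane was exposed to FGF with or without test agent, with PBS as a control. New vessel formation was scored as branch points and reported as mean ± SEM, n = 8. Percent inhibition was calculated against the FGF control.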

The species named for a further series is Mus musculus. Put plainly: Antiangiogenic activity in […] mouse assessed as inhibition of FGF-induced angiogenesis at 10 ug/Matrigel plug measured after 15 days of Matrigel injection using […] reagent staining by ELISA. The settings on record: in the assay text read “after 14 days” for “after 15 days”. Type of series: functional. The method in brief: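 Mice housed 4 per cage at 20–24 °C, 60–70% humidity, 12 h light/dark, food and water ad libitum, with 5 days' acclimation. Matrigel thawed overnight at 4 °C, kept on ice, injected subcutaneously with FGF. Dissected plugs were stripped of peritoneum, homogenized in ddH₂O for 5–10 min, and spun at 4000 rpm for 10 min. Supernatant was mixed with Drabkin's reagent for 15–30 min at room temperature for hemoglobin measurement.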
For orientation: In an ELISA, binding on a coated surface is turned into a signal by an enzyme label.

Series [1] in a line: Dissociation constant, pKa of the compound. The class given is physicochemical.

As for `CC(C)[Si](OC(=O)Cc1cc(I)c(Oc2cc(I)c(O)c(I)c2)c(I)c1)(C(C)C)C(C)C`, the inhibition (commonly the relative decrease from the control value, in per cent) in the series listed under Gallus gallus was determined as 75%. For the same compound, the “inhibition (INH)” value in the series listed under Mus musculus worked out at 104%.
For `O=C(O)Cc1cc(I)c(Oc2cc(I)c(O)c(I)c2)c(I)c1` [TETRAC], the inhibition in the series listed under Gallus gallus is 85%. Also, in series [1], the pKa (usually the pH at which an ionisable group is half protonated) turned out to be 4.3. Further, in the series listed under Mus musculus, the “inhibition (INH)” value came out at 90%.
With `O=C(Cc1cc(I)c(Oc2cc(I)c(OCC3CO3)c(I)c2)c(I)c1)N1CCCCC1` (configuration not stated), in the series listed under Gallus gallus, the inhibition was determined as 44%. For the same compound, the “inhibition (INH)” value in the series listed under Mus musculus turned out to be 80%.
On the same counts, the results for `CC(C)[Si](OC(=O)Cc1cc(I)c(Oc2cc(I)c(OCC3CO3)c(I)c2)c(I)c1)(C(C)C)C(C)C` (configuration not stated) are 96% and 100%.
For `CC(C)(C)OC(=O)Cc1cc(I)c(Oc2cc(I)c(O)c(I)c2)c(I)c1`, the inhibition in the series filed under Gallus gallus was 88%. In the series listed under Mus musculus, the “inhibition (INH)” value is on record as 95%.
On to `O=C(O)Cc1cc(I)c(Oc2cc(I)c(OCC3CO3)c(I)c2)c(I)c1` (configuration not stated), for which, in the series listed under Gallus gallus, the inhibition is 62%. The “inhibition (INH)” value in the series filed under Mus musculus was determined as 100%.
For `O=C(Cc1cc(I)c(Oc2cc(I)c(OCC3CO3)c(I)c2)c(I)c1)OCC1CO1` (configuration not stated), the inhibition in the series filed under Gallus gallus is 31%. Moreover, the “inhibition (INH)” value in the series listed under Mus musculus is recorded as 100%.
Taken in the same sequence, the figures for `O=C(Cc1cc(I)c(Oc2cc(I)c(O)c(I)c2)c(I)c1)N1CCCCC1` were 15% and 104%.
